Screening results (PubChem)
SUMO1-SIM PPI – modulators of SUMO1 protein-protein interactions, primary screen, biochemical, uHTS; 360,000 tested, 0.33% active; AID 602429, 2012; inhibition, % at 20 µM; SUMO1 binding to a labelled peptide, TR-FRET, 1 h; Small ubiquitin-related modifier 1 (Homo sapiens), P63165; in the data active means inhibition above about 37%
Target sequence (P63165 whole entry, looked up): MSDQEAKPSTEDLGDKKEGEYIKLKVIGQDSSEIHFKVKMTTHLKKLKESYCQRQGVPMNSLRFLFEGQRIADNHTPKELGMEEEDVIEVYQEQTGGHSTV
LMPTP inh – LMPTP phosphatase inhibitors, primary screen, biochemical, fluorescence intensity, uHTS; 360,000 tested, 0.22% active; inhibition, % at 20 µM; recombinant LMPTP-A, OMFP fluorogenic substrate;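 active means compounds that cut the enzyme signal by at least half of the control window in the single-dose screen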
Target sequence (P24666 whole entry, looked up): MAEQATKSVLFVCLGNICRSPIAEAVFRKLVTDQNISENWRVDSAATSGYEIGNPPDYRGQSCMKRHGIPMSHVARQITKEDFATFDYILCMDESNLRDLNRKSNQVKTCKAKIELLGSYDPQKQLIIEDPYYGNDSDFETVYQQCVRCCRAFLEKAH
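Test system – LMPTP-A phosphatase enzyme · Quantity – 0.625 nM LMPTP-A final · Reagent – OMFP substrate, 400 µM final · Dosing – one test concentration per compound, 20 µM, with 3% DMSO overall · Timing – 50 min enzyme reaction at room temperature, protected from light · Detection – fluorescence intensity · Controls – substrate-only low control, DMSO enzyme-plus-substrate high control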
STEP block – STEP phosphatase inhibitors, primary screen, biochemical, fluorescence intensity, uHTS | Tyrosine-protein phosphatase non-receptor type 5 (Homo sapiens), P54829 | recombinant STEP, OMFP fluorogenic substrate | inhibition, % at 20 µM | 360,000 tested, 0.25% active | AID 588621, 2011;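 active means inhibition at 20 µM, scaled per plate between control wells, above about 37%, limit read from the data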
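material = STEP tyrosine phosphatase | reagent = fluorogenic phosphatase substrate OMFP at 25 µM final | doses = single compound dose of 20 µM, 1% DMSO final | schedule = 20 min reaction, room temperature, in the dark | measured by = fluorescence, 480/540 nm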
DNMT1 inh – human DNMT1 methyltransferase inhibitors, primary screen, biochemical, molecular beacon, fluorescence, HinP1I cleavage, uHTS. DNA (cytosine-5)-methyltransferase 1 (Homo sapiens), P26358. AID 588458, 2011. inhibition (reported as % activation of signal), % at 10 µM. 360,000 tested, 0.83% active; in the data active means inhibition above about 50%
Scp1 inh – Scp-1 phosphatase inhibitors, primary screen, biochemical, colorimetric, uHTS. Recombinant Scp1, phosphopeptide, malachite green phosphate absorbance. inhibition, % at 20 µM. Carboxy-terminal domain RNA polymerase II polypeptide A small phosphatase 1 (Homo …. 340,000 tested, 0.88% active. AID 493091, 2011;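 active means inhibition above about 50% at 20 µM, limit read from the data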
Target sequence (Q9GZU7 76-261 limits assumed): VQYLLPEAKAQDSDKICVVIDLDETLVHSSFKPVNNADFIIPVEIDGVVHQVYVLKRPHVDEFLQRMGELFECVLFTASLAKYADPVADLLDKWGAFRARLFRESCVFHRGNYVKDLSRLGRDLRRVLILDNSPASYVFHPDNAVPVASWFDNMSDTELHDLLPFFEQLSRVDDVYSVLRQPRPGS
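System: truncated SCP-1 phosphatase (76-261aa); medium: Tris acetate buffer pH 5.5 with MgCl2 and Tween-20; incubation: 45 min room-temperature reaction, 5 min colour, 30 min stabiliser; compound: single 20 µM dose, 1% DMSO; reagent: Phosphorylated 17-residue peptide substrate; read-out: % inhibition at 20 µM; technique: colorimetric free-phosphate detection, absorbance 630 nm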
Rpn11 block – Rpn11 (PSMD14) deubiquitinase inhibitors, primary screen, biochemical, fluorescence polarization, uHTS; human 26S proteasome, Ub4-pepOG fluorescence polarization; 20S core pre-blocked with epoxomicin; inhibition, % at 20 µM; 360,000 tested, 0.59% active; AID 588493, 2011;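 active means inhibition at 20 µM, scaled to each plate's controls, above about 33%, limit read from the data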
Scp1 confirm – Scp-1 phosphatase inhibitors, retest, confirmation, biochemical, colorimetric, single concentration | shares compounds with Scp1 inh | 2,500 tested, 61% active | recombinant SCP-1 catalytic domain, phosphate release, malachite green absorbance | inhibition, % at 20 µM
Scp-1 MG ctr – colorimetric readout interference by compounds, confirmation, artefact control for Scp-1 inhibitor project, biochemical, single concentration. shares compounds with Scp1 inh. Colorimetric interference counterscreen, malachite green absorbance 630 nm. apparent inhibition (interference), % at 20 µM. 2,500 tested, under 10 active. AID 540313, 2011;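 further: compounds added after enzyme reaction finished so only phosphate colour detection is probed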
Scp1 DSF – Scp-1 binding by thermal shift, confirmation, orthogonal assay for Scp-1 inhibitor project, biophysical, differential scanning fluorimetry; shares compounds with Scp1 inh; Recombinant SCP1, Sypro Orange thermal shift Tm; thermal shift relative to vanadate control, % at 40 µM; 1,500 tested, 25% active;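 active means substances whose mean melting-temperature shift, as a percentage of the reference inhibitor's shift, reaches about 5.3%, limit read from the data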
Of the large screens only hits and unclear results are named; the others gave an inactive call (follow-up assays come after a bar, where shown). This is a sample that favours compounds with a hit; in the whole collection about 2.3% have one here.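 How the source made its calls, unless noted: active means inhibition of at least 30% at 20 µM; inactive means the rest.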

Cc1ccccc1CC(=O)Nc1sc(C(C)C)cc1C(=O)N1CCOCC1	none
Cc1cc(C=O)c(C)n1-c1cccc(C(=O)O)c1	Scp1 inh 53 | Scp1 confirm 52 | Scp-1 MG ctr inactive | Scp1 DSF inactive
Cc1ccccc1N=C1NC(=O)/C(=C/c2cccn2-c2cccc(C(=O)O)c2)S1	Scp1 inh 66 (no result: SUMO1-SIM PPI, LMPTP inh, STEP block, DNMT1 inh, Rpn11 block) | Scp1 confirm 65 | Scp-1 MG ctr inactive | Scp1 DSF inactive
CCOc1ccc(/C=C2\SC(=S)N(CCC(=O)Nc3ccccc3C(=O)O)C2=O)cc1	Scp1 inh 64.5 | Scp1 confirm 44.4 | Scp-1 MG ctr inactive | Scp1 DSF 18.5
COCCN(C(=O)c1cc(-c2ccco2)nc2ccccc12)c1c(N)n(Cc2ccccc2)c(=O)[nH]c1=O	Scp1 inh 64 | Scp1 confirm 58 | Scp-1 MG ctr inactive | Scp1 DSF inactive
O=C(Cn1nnc(-c2cccs2)n1)Nc1ccccc1C(F)(F)F	none
CN(c1cccc(NC(=O)c2ccc(N(C)S(=O)(=O)c3ccccc3)cc2)c1)S(C)(=O)=O	none
O=C(CCN1C(=O)/C(=C/c2ccc3c(c2)OCO3)SC1=S)NNC(=O)c1cccnc1	Scp1 inh 61.7 | Scp1 confirm 45.8 | Scp-1 MG ctr inactive | Scp1 DSF inactive
O=C(N/N=C/c1ccc(-c2cccc([N+](=O)[O-])c2)o1)c1ccc([N+](=O)[O-])cc1	Scp1 inh 52 | Scp1 confirm inactive | Scp-1 MG ctr inactive
O=C(CSc1ccc(-c2ccccc2)nn1)N1CCCc2ccccc21	Scp1 inh 58 | Scp1 confirm inactive | Scp-1 MG ctr inactive
O=C(c1ncn[nH]1)N1CCN(c2nc(-c3ccccc3)cs2)CC1	Scp1 inh 56 | Scp1 confirm 39 | Scp-1 MG ctr inactive | Scp1 DSF inactive
COc1ccc(S(=O)(=O)Nc2ccccc2N2CCOCC2)cc1OC	none
O=C(COC(=O)/C=C/c1ccco1)Nc1ncc(Cl)cc1Cl	Scp1 inh 57 | Scp1 confirm 56 | Scp-1 MG ctr inactive | Scp1 DSF inactive
COc1ccccc1N1C(=O)S/C(=C\c2cc(C)n(C)c2C)C1=O	none
N#Cc1ccc(OCC(=O)Nc2cccc(S(=O)(=O)NC3=NCCCCC3)c2)cc1	Scp1 inh 97 | Scp1 confirm 50 | Scp-1 MG ctr inactive | Scp1 DSF inactive
O=C(COc1ccc2ccccc2c1)NNC(=O)c1ccc([N+](=O)[O-])cc1	Scp1 inh 53.7 | Scp1 confirm 73.9 | Scp-1 MG ctr inactive | Scp1 DSF 7.2
CC(=O)c1ccc(NC(=O)CCOc2cc(C)ccc2C)cc1	none
CCOC(=O)c1cc(C#N)c(SCC(=O)c2cc(C#N)c(SC)nc2C)[nH]c1=O	Scp1 inh 89 | Scp1 confirm inactive | Scp-1 MG ctr inactive
COc1ccccc1-c1csc(C(O)c2cccc(Cl)c2)n1 (stereo unspecified)	none (no result: Scp1 inh)
COc1oc(C(=O)NC2CCCCC2)c(-c2ccc(Cl)cc2)c1S(=O)(=O)c1ccccc1	none
Cc1ccc(S(=O)(=O)OCC(=O)Nc2ccc(C(=O)O)c(O)c2)cc1	Scp1 inh 64 | Scp1 confirm 48 | Scp-1 MG ctr inactive | Scp1 DSF 7.6
COc1ccc(/C=C2\SC(=S)N(CCC(=O)Nc3cccc(C(=O)O)c3)C2=O)cc1	Scp1 inh 61.2 | Scp1 confirm 52.5 | Scp-1 MG ctr inactive | Scp1 DSF 18.2
CC(C)NC(=O)N(C)C[C@H]1Oc2ccc(NS(=O)(=O)c3cccs3)cc2C(=O)N([C@H](C)CO)C[C@@H]1C	none
O=C(O)CC(Sc1n[nH]c(=S)s1)C(=O)O (stereo unspecified)	Scp1 inh 79 | Scp1 confirm 36 | Scp-1 MG ctr inactive | Scp1 DSF inactive
COc1ccccc1CNC(=O)COC(=O)c1cnccn1	none
CCn1c(CC(=O)Nc2ccccc2F)nnc1SCC(=O)NC1=NCCS1	none (no result: Scp1 inh)
CCOc1ccc(C(=O)NC2CC(=O)N(c3ccc4c(c3)OCCO4)C2)cc1 (stereo unspecified)	none
Clc1cccc(Cc2c(-c3cccc(Br)c3)nc3ccc(Br)cn23)c1	none (no result: Scp1 inh)
CN1CCN(Cc2nc3ccccc3c(=O)n2Cc2nc(-c3ccc4ccccc4c3)cs2)CC1	none
Cn1cc(Cl)c(C(=O)Nc2nc3ccccc3s2)n1	none
Cc1ccc(OCC(=O)N2N=C(c3ccncc3)CC2(O)C(F)(F)F)cc1C (stereo unspecified)	Scp1 inh 103 | Scp1 confirm inactive | Scp-1 MG ctr inactive
Cc1ccc(N=C2NC(=O)S/C2=C\c2ccco2)cc1	LMPTP inh 63, Scp1 inh 97 | Scp1 confirm 57 | Scp-1 MG ctr inactive | Scp1 DSF inactive
COCCN(C(=O)COC(=O)/C=C/c1ccc(C(F)(F)F)cc1)c1c(N)n(Cc2ccccc2)c(=O)[nH]c1=O	Scp1 inh 58 | Scp1 confirm inactive | Scp-1 MG ctr inactive
CCc1ccc(CN(C)C(=O)CCc2nnc(COc3ccccc3)o2)cc1	none
O=C(Nc1cccc(S(=O)(=O)NC2=NCCCCC2)c1)C1COc2ccccc2O1 (stereo unspecified)	Scp1 inh 50 | Scp1 confirm 65 | Scp-1 MG ctr inactive | Scp1 DSF inactive
NC(=O)c1ccsc1NC(=O)COC(=O)/C=C/c1ccc([N+](=O)[O-])cc1	LMPTP inh 64, Scp1 inh 71 | Scp1 confirm 59 | Scp-1 MG ctr inactive | Scp1 DSF inactive
CCN(CC)CCNC(=O)c1ccc(NC(=O)C2CCN(c3ncnc4sc(C)c(C)c34)CC2)cc1	Scp1 inh 112.1 | Scp1 confirm inactive | Scp-1 MG ctr inactive
CCCCN(C(=O)c1cc(-c2ccco2)nc2ccccc12)c1c(N)n(CCCC)c(=O)[nH]c1=O	none (no result: Scp1 inh)
COc1ccc(C2N(C(=O)N(C)C)CCN2S(=O)(=O)c2ccc(OC)cc2)cc1 (stereo unspecified)	none
